Published values collected from several papers.
Lines come from different studies, so protocols differ.
NPY1R: Neuropeptide Y receptor type 1 (NPY1R, Homo sapiens, UniProt P25929)
Transmembrane protease serine 6: Transmembrane protease serine 6 (Homo sapiens, UniProt Q8IU80)
AVPR2: Vasopressin V2 receptor (AVPR2, Homo sapiens, UniProt P30518)
AGTR1: Type-1 angiotensin II receptor (AGTR1, Homo sapiens, UniProt P30556)
MTOR: Serine/threonine-protein kinase mTOR (MTOR, Homo sapiens, UniProt P42345)

| Compound | target | assay | conditions | inhibition [%] |
| --- | --- | --- | --- | --- |
| COCc1c(-c2cc3cc(C)cc(OC)c3s2)c2c(N)ncnn2c1CN1CCNC(=O)C1 | Serine/threonine-protein kinase Nek5 (NEK5, Homo sapiens, UniProt Q6P3R8) | cell-free assay, competition with immobilised ligand | 1 µM | 90.1 |
| CC(C)N1CCC[C@H]1CNC(=O)c1cn(C2CCCC2)c(=O)c2c1c1ccccc1n2C | NPY1R | ligand displacement, radioligand | 10 µM | 5 |
| CN1CCN(CCCCOc2ccc3occc(=O)c3c2)CC1 | Transmembrane protease serine 6 | enzyme activity, inhibitor, fluorescence | 10 µM | 11 |
| CN(CCN1CCC(OC(=O)Nc2ccccc2-c2ccccc2)CC1)C(=O)c1ccc(CN2CCC(C(N)=O)CC2)cc1 | AVPR2 | ligand displacement, radioligand | 1 µM | -7 |
| CCN(CC)CCCC[C@H](NC(=O)[C@H](CC(C)C)NC(=O)[C@H](C)NC(=O)[C@H](Cc1ccccc1)NC(=O)c1ccc(C(C)(C)C)cc1)C(=O)N[C@@H](CO)C(=O)OC | AGTR1 | ligand displacement, radioligand | 10 µM | -4 |
| C[C@H](C(=O)N[C@H]1COc2ccccc2[C@@H]1S(C)(=O)=O)c1ccc(F)cc1 | AGTR1 | cell-free assay | 10 µM | -6 |
| O=C(Nc1cccnn1)N1CCN([C@@H]2CCOc3cc(C(F)(F)F)ccc32)CC1 | AVPR2 | cell-free assay | 20 µM | -4 |
| CC(C)C(CC(=O)NO)N=[N+]=[N-] (stereo not shown) | Endoplasmic reticulum aminopeptidase 2 (ERAP2, Homo sapiens, UniProt Q6P179) | enzyme activity, inhibitor, fluorescence | 300 µM | 5 |
| COCCN(CCOC)C(=O)[C@@]12C[C@@H]1[C@@H](n1cnc3c(NC(C4CC4)C4CC4)nc(Cl)nc31)[C@H](O)[C@@H]2O | Adenosine receptor A3 (ADORA3, Homo sapiens, UniProt P0DMS8) | ligand displacement, radioligand | 10 µM | 30 |
| CN1CCN(CCCOc2ccc3occc(=O)c3c2)CC1 | Transmembrane protease serine 6 | enzyme activity, inhibitor, fluorescence | 10 µM | 5 |
| Clc1ccc2c(C3CCN(CCc4c[nH]c5ccccc45)CC3)c[nH]c2c1 | Neuronal acetylcholine receptor; alpha4/beta2 (Homo sapiens, UniProt P17787+P43681) | ligand displacement, radioligand | 10 µM | 3 |
| Cn1cc(-c2cc(F)cc(N3CCn4c(cc5c4CCCC5)C3=O)c2CO)cc(Nc2ccc(N3CCN(C4COC4)CC3)cn2)c1=O | SRSF protein kinase 3 (SRPK3, Homo sapiens, UniProt Q9UPE1) | enzyme activity, inhibitor | 0.1 µM | 15 |
| COc1ccc(S(=O)(=O)N2CCCCC2)cc1C | NPY1R | ligand displacement, radioligand | 10 µM | < 30 |
| C#Cc1n[nH]c2c(-c3cn(C(C)c4ccccn4)c(=O)[nH]c3=O)cc(F)cc12 (stereo not shown) | MTOR | enzyme activity, inhibitor | 1 µM | -1.6 |
| Cn1cc(-c2cccc(N3CCc4c(sc5c4CC(C)(C)C5)C3=O)c2CO)cc(Nc2ccncn2)c1=O | Protein kinase C delta type (PRKCD, Homo sapiens, UniProt Q05655) | enzyme activity, inhibitor | 1 µM | 1 |
| CC(C)Cn1cnc2c(N)nc3ccccc3c21 | NPY1R | ligand displacement, radioligand | 10 µM | 13 |
| C#Cc1n[nH]c2c(-c3cn([C@@H](C)c4ccccc4)c(=O)[nH]c3=O)cc(F)cc12 | MTOR | enzyme activity, inhibitor | 0.1 µM | 6.8 |
| c1ccc(C(NCCNC(c2ccccc2)c2ccccc2)c2ccccc2)cc1 | AGTR1 | cell-free assay | 10 µM | 40 |
| COc1cc(Nc2ncc(F)c(Nc3ccc4c(n3)NC(=O)C(C)(C)O4)n2)cc(OC)c1OC | Serine/threonine-protein kinase TAO1 (TAOK1, Homo sapiens, UniProt Q7L7X3) | binding | 10 µM | 92 |
